Calls of active or inactive are those of the source. The calls are words filed in the database; no cut-off is given here.
Legend:
RAW264.7 [1] = assay: Antiinflammatory activity in mouse RAW264.7 cells assessed as inhibition of LPS-induced NO production after 24 hrs by Griess assay; format: functional, cell-based; settings: for IC50: RAW264.7, 24 h
In short: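 LPS-stimulated RAW264.7 cells were co-treated with compound. Nitrite, a stable NO metabolite, was measured in culture medium with Griess reagent. IC50 (µM) was reported with a 95% confidence interval.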

RAW264.7 [2] = assay: Cytotoxicity against mouse RAW264.7 cells assessed as decrease in cell viability after 24 hrs by MTT assay; format: cell-based; settings: RAW264.7, 24 h
In short: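 RAW264.7 macrophage viability after compound exposure was measured by MTT assay. IC50 (µM) was calculated and reported with a 95% confidence interval.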

RAW264.7 [3] = assay: Selectivity index, ratio IC50 for cytotoxicity against mouse RAW264.7 cells to IC50 for antiinflammatory activity in mouse RAW264.7 cells; format: functional
In short: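 Ratio A/B in RAW 264.7 cells. A is the cytotoxicity IC50 from the MTT assay. B is the IC50 for inhibiting NO production in LPS-stimulated cells, with nitrite in the culture medium measured by Griess reagent. Both IC50s are reported with 95% confidence intervals.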

Mus musculus [4] = assay: Antiinflammatory activity in BALB/c mouse assessed as inhibition of LPS-induced TNF-alpha production at 10 mg/kg, ip pretreated for 3 days as single dose followed by LPS administration after 24 hrs by phycoerythrin staining based flow cytometry; format: functional, organism-based
Mus musculus [5] = assay: Antiinflammatory activity in BALB/c mouse assessed as inhibition of LPS-induced IL-6 production at 10 mg/kg, ip pretreated for 3 days as single dose followed by LPS administration after 24 hrs by phycoerythrin staining based flow cytometry; format: functional, organism-based
RAW264.7 [6] = assay: Antiinflammatory activity in mouse RAW264.7 cells assessed as inhibition of LPS-induced IL-12 production at 50 uM after 24 hrs by phycoerythrin staining based flow cytometry; format: functional, cell-based
In short: (§1)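 Cytokine bead array on protein extracts of RAW 264.7 cells treated with LPS plus compound at 50 µM. Read-outs were IL-12, IL-6, TNF-α, MCP-1 and IFN-γ, referenced to LPS-treated cells. Mean ± SD, n = 3 independent experiments.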

RAW264.7 [7] = assay: Antiinflammatory activity in mouse RAW264.7 cells assessed as inhibition of LPS-induced iNOS production at 50 uM after 24 hrs by Western blot analysis; format: functional, cell-based
In short: (§2)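 Protein was isolated from control, LPS, and LPS + compound (50 µM) RAW 264.7 cultures and immunoblotted. iNOS, COX-2 and phospho-NF-κB were quantified densitometrically against β-actin. Mean ± SD of 3 independent experiments, compared with LPS treatment.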

RAW264.7 [8] = assay: Antiinflammatory activity in mouse RAW264.7 cells assessed as inhibition of LPS-induced TNF-alpha production at 50 uM after 24 hrs by phycoerythrin staining based flow cytometry; format: functional, cell-based; in short: as §1
RAW264.7 [9] = assay: Antiinflammatory activity in mouse RAW264.7 cells assessed as inhibition of LPS-induced ROS production after 24 hrs by CM-H2DCFDA dye based fluorescence assay; format: functional, cell-based
In short: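 Intracellular ROS was measured in LPS-treated RAW 264.7 cells exposed to compounds at several doses. The read-out was mean fluorescence intensity, compared with LPS-treated cells. Data are mean ± SD of three independent experiments.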

Mus musculus [10] = species: Mus musculus; assay: Inhibition of LPS-induced NFkappaB phosphorylation in mouse RAW264.7 cells at 50 uM after 24 hrs by Western blot analysis; format: cell-based; in short: as §2
Mus musculus [11] = assay: Antiinflammatory activity in BALB/c mouse assessed as inhibition of LPS-induced […] production at 10 mg/kg, ip pretreated for 3 days as single dose followed by LPS administration after 24 hrs by phycoerythrin staining based flow cytometry; format: functional, organism-based
RAW264.7 [12] = assay: Antiinflammatory activity in mouse RAW264.7 cells assessed as inhibition of LPS-induced MCP-1 production at 50 uM after 24 hrs by phycoerythrin staining based flow cytometry; format: functional, cell-based; in short: as §1
RAW264.7 [13] = assay: Antiinflammatory activity in mouse RAW264.7 cells assessed as inhibition of LPS-induced […] production at 50 uM after 24 hrs by phycoerythrin staining based flow cytometry; format: functional, cell-based; in short: as §1
RAW264.7 [14] = assay: Antiinflammatory activity in mouse RAW264.7 cells assessed as inhibition of LPS-induced COX-2 production at 50 uM after 24 hrs by Western blot analysis; format: functional, cell-based; in short: as §2
RAW264.7 [15] = assay: Antiinflammatory activity in mouse RAW264.7 cells assessed as inhibition of LPS-induced IL-6 production at 50 uM after 24 hrs by phycoerythrin staining based flow cytometry; format: functional, cell-based; in short: as §1
Mus musculus [16] = assay: Antiinflammatory activity in BALB/c mouse assessed as inhibition of LPS-induced MCP-1 production at 10 mg/kg, ip pretreated for 3 days as single dose followed by LPS administration after 24 hrs by phycoerythrin staining based flow cytometry; format: functional, organism-based
Mus musculus [17] = assay: Antiinflammatory activity in BALB/c mouse assessed as inhibition of LPS-induced IL-12 production at 10 mg/kg, ip pretreated for 3 days as single dose followed by LPS administration after 24 hrs by phycoerythrin staining based flow cytometry; format: functional, organism-based
[18] = Antiviral activity against Influenza A virus A/WSN/33(H1N1) infected in MDCK cells at 50 uM preincubated for 15 mins measured after 1.5 days by CellTiter-Glo assay relative to control; format: functional, Influenza A virus (A/WSN/1933(H1N1))
[19] = Antiviral activity against Influenza A virus A/WSN/33(H1N1) infected in MDCK cells preincubated for 1 hr followed by compound wash measured after 48 hrs by plaque reduction assay; format: functional, cell-based, Influenza A virus (A/WSN/1933(H1N1))

Compound	IC50 (RAW264.7 [1])	IC50 (RAW264.7 [2])	Ratio IC50 (RAW264.7 [3])	further results
O=C(SC12CCC(O)C1C(=O)NC2=O)c1ccc(O)cc1 (racemic)	225 µM	434 µM	1.925	
CC(=O)S[C@]12CCC[C@H]1C(=O)NC2=O (relative stereo)	59.2 µM	674 µM	11.39	
CC(=O)O[C@@H]1CC[C@]2(SC(=O)c3ccc(F)cc3)C(=O)NC(=O)[C@H]12				inhibition (RAW264.7 [1]): Active
O=C1NC(=O)C2=C1CC[C@H]2O	121 µM	319 µM	2.631	
O=C(S[C@]12CC[C@H](O)[C@H]1C(=O)NC2=O)c1ccc(F)cc1 (relative stereo)	318 µM	474 µM	1.49	
O=C(S[C@@]12CC[C@@H](O)[C@@H]1C(=O)NC2=O)c1ccc(O)cc1	127 µM	2910 µM	22.99	
CC(=O)O[C@@H]1CC[C@@]2(SC(=O)c3ccc(F)cc3)C(=O)NC(=O)[C@@H]12				inhibition (RAW264.7 [1]): Active
CC(=O)OC1CC[C@]2(SC(=O)c3ccccc3)C(=O)NC(=O)[C@H]12 (stereo not given in full)	64.3 µM	1910 µM	29.74	
O=C(Cc1ccccc1)S[C@@]12CC[C@H](O)[C@@H]1C(=O)NC2=O (relative stereo)	132 µM	834 µM	6.322	
O=C(Cc1ccccc1)SC1CC[C@]2(SC(=O)Cc3ccccc3)C(=O)NC(=O)[C@H]12 (stereo not given in full)	57.5 µM	711 µM	12.36	
O=C(S[C@]12CC[C@H](O)[C@H]1C(=O)NC2=O)c1cccs1 (relative stereo)	36.6 µM	10900 µM	297.0519	inhibition (Mus musculus [4]): Active; inhibition (Mus musculus [5]): Active; inhibition (RAW264.7 [6]): Active; inhibition (RAW264.7 [7]): Active; inhibition (RAW264.7 [8]): Active; inhibition (RAW264.7 [9]): Dose-dependent effect; inhibition (Mus musculus [10]): Active; inhibition (Mus musculus [11]): Active; inhibition (RAW264.7 [12]): Active; inhibition (RAW264.7 [13]): Active; inhibition (RAW264.7 [14]): Active; inhibition (RAW264.7 [15]): Active; inhibition (Mus musculus [16]): Active; inhibition (Mus musculus [17]): Active
O=C(Cc1ccccc1)SC12CCC=C1C(=O)NC2=O (stereo not given)	30.6 µM	93.1 µM	3.042	
CC(=O)OC1CC[C@]2(SC(=O)c3ccc(F)cc3)C(=O)NC(=O)[C@H]12 (stereo not given in full)	34.3 µM	12100 µM	353.8076	inhibition (Mus musculus [4]): Active; inhibition (Mus musculus [5]): Active; inhibition (RAW264.7 [6]): Active; inhibition (RAW264.7 [7]): Active; inhibition (RAW264.7 [8]): Active; inhibition (RAW264.7 [9]): Dose-dependent effect; inhibition (Mus musculus [10]): Active; inhibition (Mus musculus [11]): Active; inhibition (RAW264.7 [12]): Active; inhibition (RAW264.7 [13]): Active; inhibition (RAW264.7 [14]): Active; inhibition (RAW264.7 [15]): Active; inhibition (Mus musculus [16]): Active; inhibition (Mus musculus [17]): Active
O=C(S[C@]12CC[C@@H](O)[C@H]1C(=O)NC2=O)c1ccc(O)cc1	42 µM	616 µM	14.67	
O=C(S[C@@]12CC[C@H](O)[C@@H]1C(=O)NC2=O)c1ccccc1Cl (relative stereo)		668 µM	5.245	
CC(=O)O[C@H]1CCC2=C1C(=O)NC2=O	867 µM	128 µM	0.1477	
O=C(S[C@@]12CC[C@H](O)[C@@H]1C(=O)NC2=O)c1ccc(O)cc1	71.8 µM	1020 µM	14.14	Activity [18]: 18.6%
CCOC(=O)C1=C[C@@H](OC(CC)CC)[C@H](NC(C)=O)[C@@H](N)C1.O=P(O)(O)O [OSELTAMIVIR PHOSPHATE]				EC50 [19]: 67 µM; Activity [18]: 54%

Compound	IC50 (RAW264.7 [1])	IC50 (RAW264.7 [2])	Ratio IC50 (RAW264.7 [3])	further results
CC(=O)OC1CC[C@]2(SC(=O)Cc3ccccc3)C(=O)NC(=O)[C@H]12 (stereo not given in full)	68.2 µM	1610 µM	23.57	
O=C(Cc1ccccc1)S[C@]12CC[C@H](O)[C@H]1C(=O)NC2=O (relative stereo)	143 µM	774 µM	5.418	
O=C1NC(=O)C2=C1CCC2SC(=O)c1cccs1 (stereo not given)	65 µM	26.7 µM	0.4108	
O=C(S[C@@]12CC[C@H](O)[C@@H]1C(=O)NC2=O)c1ccccc1 (relative stereo)	72.4 µM	479 µM	6.622	
O=C(S[C@]12CCC[C@H]1C(=O)NC2=O)c1ccccc1Cl (relative stereo)	59.8 µM	834 µM	13.95	
CC(=O)OC1CC[C@]2(SC(=O)c3ccccc3Cl)C(=O)NC(=O)[C@H]12 (stereo not given in full)	101 µM	9080 µM	89.51	
O=C(S[C@]12CC[C@H](O)[C@H]1C(=O)NC2=O)c1ccccc1Cl (relative stereo)	178 µM	717 µM	4.022	
CC(=O)SC12CCC=C1C(=O)NC2=O (stereo not given)	20.5 µM	184 µM	9	
CC(=O)S[C@]12CC[C@H](O)[C@H]1C(=O)NC2=O (relative stereo)	833 µM	857 µM	1.029	
CC(=O)SC1CC[C@]2(SC(C)=O)C(=O)NC(=O)[C@H]12 (stereo not given in full)	19.8 µM	10000 µM	505.4343	inhibition (Mus musculus [4]): Active; inhibition (Mus musculus [5]): Active; inhibition (RAW264.7 [6]): Active; inhibition (RAW264.7 [7]): Active; inhibition (RAW264.7 [8]): Active; inhibition (RAW264.7 [9]): Dose-dependent effect; inhibition (Mus musculus [10]): Active; inhibition (Mus musculus [11]): Active; inhibition (RAW264.7 [12]): Active; inhibition (RAW264.7 [13]): Active; inhibition (RAW264.7 [14]): Active; inhibition (RAW264.7 [15]): Active; inhibition (Mus musculus [16]): Active; inhibition (Mus musculus [17]): Active
CC(=O)S[C@@]12CC[C@H](O)[C@@H]1C(=O)NC2=O (relative stereo)	148 µM	558 µM	3.7762	
O=C(Cc1ccccc1)S[C@]12CCC[C@H]1C(=O)NC2=O (relative stereo)	56.9 µM	426 µM	7.48	
CC(=O)O[C@H]1CC[C@]2(SC(=O)c3ccc(F)cc3)C(=O)NC(=O)[C@H]12				inhibition (RAW264.7 [1]): Active
O=C(S[C@]12CCC[C@H]1C(=O)NC2=O)c1ccc(F)cc1 (relative stereo)	390 µM	384 µM	0.9841	
O=C(SC1CC[C@]2(SC(=O)c3ccc(F)cc3)C(=O)NC(=O)[C@H]12)c1ccc(F)cc1 (stereo not given in full)	98.3 µM	211 µM	2.142	
O=C1NC(=O)C2=C1CC[C@@H]2O	95.9 µM	217 µM	2.26	
O=C(S[C@]12CC[C@H](O)[C@H]1C(=O)NC2=O)c1ccccc1 (relative stereo)	65.2 µM	17100 µM	261.7025	

Source: ChEMBL document CHEMBL4052621, “Identification of new anti-inflammatory agents based on nitrosporeusine natural products of marine origin” (Eur J Med Chem, 2017)
